ChEMBL document CHEMBL2034894, “The structures of three metabolites of the algal hepatotoxin okadaic acid produced by oxidation with human cytochrome P450” (Bioorg Med Chem, 2012)
The source made the active and inactive calls. No cut-off for these calls is given here. Numbered stars: 1 amine (or outer) side, 2 acyl side, 3 side chain; on linkers, the order of the positions; unused ones are H or OH. Bridge positions count the residues as written; N and C are the ends. Square brackets hold non-standard residues; d marks the D form. Peptide text beside a SMILES is read from it. Adda = CO[C@@H](Cc1ccccc1)[C@@H](C)/C=C(C)/C=C/[C@H](N[*:1])[C@H](C)C(=O)[*:2]; dAsp(3S-Me) = C[C@H](C(=O)[*:3])[C@@H](N[*:1])C(=O)[*:2]; d(γGlu) = O=C(O)[C@@H](CCC(=O)[*:2])N[*:1]; NMeDha = C=C(NC)C(=O)O

Columns and labels:
[1] = Inhibition of protein phosphatase 1
[2] = Inhibition of PP2A using p-NPP as substrate pretreated for 1 hr by spectrophotometry
[3] = Irreversible inhibition of PP2A using p-NPP as substrate assessed as recovery of enzyme activity pretreated for 1 hr followed by 4 hrs dialysis by spectrophotometry
Procedure, shortened: (§1)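 PP2A (0.07 U) was mixed 1:1 by volume with inhibitor solutions in 5% MeOH/H2O (20–100 µM before mixing) at 37 °C; controls got 5% MeOH/H2O alone. Buffer: 50 mM Tris, 2 mM MnCl2, 1.1 mM EDTA, 1.3 mM DTT, 0.125 mg/mL BSA. Samples were dialysed against buffer for 4 h at 5–7 °C, then given p-NPP (7.8 mM final) for 2 h at 37 °C; A405 read against control.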

[4] = Reversible inhibition of PP2A using p-NPP as substrate assessed as recovery of enzyme activity at 80 uM […] followed by 4 hrs dialysis by spectrophotometry relative to control; parameters: scale not given: the % may be the effect or the level left
[5] = Reversible inhibition of PP2A using p-NPP as substrate assessed as recovery of enzyme activity at 100 uM pretreated for […] followed by 4 hrs dialysis by spectrophotometry relative to control; parameters: scale not given: the % may be the effect or the level left; procedure, shortened: as §1

SMILES	inhibition [1]	IC50 [2] [nM]	inhibition [3]	Activity [4] [%]	Activity [5] [%]	inhibition [2]
C=C1[C@@H](O)[C@@H]2O[C@]3(CC[C@H](/C=C/[C@@H](C)[C@@H]4CC(C)=C[C@@]5(O[C@H](C[C@@](C)(O)C(=O)O)CC[C@H]5O)O4)O3)CC[C@H]2O[C@@H]1[C@@H](O)C[C@H](C)[C@H]1O[C@]2(CC[C@H]1C)CC(O)CCO2 (stereo partly specified)	Active	0.94				
C=C1C(=O)N[C@H](C)C(=O)N[C@@H](CC(C)C)C(=O)N[C@@H](C(=O)O)[C@H](C)C(=O)N[C@@H](CCCNC(=N)N)C(=O)N[C@@H](/C=C/C(C)=C/[C@H](C)[C@H](Cc2ccccc2)OC)[C@H](C)C(=O)N[C@@H](C(=O)O)CCC(=O)N1C (R[Adda][d(γGlu)][NMeDha][dA]L[dAsp(3S-Me)]-OH; lactam N-7)			Active			
C=C1[C@@H](O)[C@@H]2O[C@]3(CC[C@H](/C=C/[C@@H](C)[C@@H]4CC(C=O)=C[C@@]5(O[C@H](C[C@@](C)(O)C(=O)O)CC[C@H]5O)O4)O3)CC[C@H]2O[C@@H]1[C@@H](O)C[C@H](C)[C@H]1O[C@@]2(CCCCO2)CC[C@H]1C	Active	3.98		117		
C=C1[C@@H](O)[C@@H]2O[C@]3(CC[C@H](/C=C/[C@@H](C)[C@@H]4CC(CO)=C[C@@]5(O[C@H](C[C@@](C)(O)C(=O)O)CC[C@H]5O)O4)O3)CC[C@H]2O[C@@H]1[C@@H](O)C[C@H](C)[C@H]1O[C@@]2(CCCCO2)CC[C@H]1C	Active	1.34			113	
C=C1[C@@H](O)[C@@H]2O[C@]3(CC[C@H](/C=C/[C@@H](C)[C@@H]4CC(C)=C[C@@]5(O[C@H](C[C@@](C)(O)C(=O)O)CC[C@H]5O)O4)O3)CC[C@H]2O[C@@H]1[C@@H](O)C[C@H](C)[C@H]1O[C@@]2(CCCCO2)CC[C@H]1C	Active					Active
